pEC50, pIC50: −log10 of the molar value. Several values for one entry are separate records, joined by “and”; a condition that tells them apart may be missing. Identical values can stand only once.

The test system of experiment [1] is Staphylococcus aureus. Put plainly: Antibacterial activity against methicillin-susceptible Staphylococcus aureus NCTC 8325-4 assessed as inhibition of bacterial growth by broth microdilution method. The experiment is classed as functional.
Experiment [2] concerns the target Voltage-gated inwardly rectifying potassium channel KCNH2 (Homo sapiens, UniProt Q12809). Put plainly: Inhibition of hERG by fluorescence polarization assay. In kind it is toxicity. The gist of the method: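 hERG inhibition was measured with a commercial Predictor hERG fluorescence-polarization kit.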
Experiment [3] has as its system Staphylococcus aureus. As to the kind of experiment: Antibacterial activity against methicillin-resistant Staphylococcus aureus CC398 assessed as inhibition of bacterial growth by broth microdilution method. The experiment is classed as functional.
Experiment [4] deals with DNA gyrase (Staphylococcus aureus, UniProt P0A0K8+P20831). Put plainly: Inhibition of Staphylococcus aureus DNA gyrase supercoiling activity using pNO1 plasmid DNA as substrate incubated for 30 mins by fluorescence based microtiter plate reader assay. The experiment is classed as protein-complex assay.
The target in the next experiment is Topoisomerase IV (Staphylococcus aureus, UniProt P0C1S7+P0C1U9). As to the kind of experiment: Inhibition of Staphylococcus aureus topoisomerase 4 using pNO1 plasmid DNA as substrate incubated for 30 mins by fluorescence based microtiter plate reader assay. In kind it is protein-complex assay.
For experiment [5], the target named is DNA gyrase (Escherichia coli, UniProt P0AES4+P0AES6). As to the kind of experiment: Inhibition of Escherichia coli DNA gyrase by fluorescence based microtiter plate reader assay. In kind it is protein-complex assay.
The mark [6] stands for this setting: Staphylococcus aureus, NCTC 8325-4, read-out: MIC.
The mark [7] stands for this setting: Staphylococcus aureus, CC398, read-out: MIC.

Chain of Voltage-gated inwardly rectifying potassium channel KCNH2 (Q12809 whole entry): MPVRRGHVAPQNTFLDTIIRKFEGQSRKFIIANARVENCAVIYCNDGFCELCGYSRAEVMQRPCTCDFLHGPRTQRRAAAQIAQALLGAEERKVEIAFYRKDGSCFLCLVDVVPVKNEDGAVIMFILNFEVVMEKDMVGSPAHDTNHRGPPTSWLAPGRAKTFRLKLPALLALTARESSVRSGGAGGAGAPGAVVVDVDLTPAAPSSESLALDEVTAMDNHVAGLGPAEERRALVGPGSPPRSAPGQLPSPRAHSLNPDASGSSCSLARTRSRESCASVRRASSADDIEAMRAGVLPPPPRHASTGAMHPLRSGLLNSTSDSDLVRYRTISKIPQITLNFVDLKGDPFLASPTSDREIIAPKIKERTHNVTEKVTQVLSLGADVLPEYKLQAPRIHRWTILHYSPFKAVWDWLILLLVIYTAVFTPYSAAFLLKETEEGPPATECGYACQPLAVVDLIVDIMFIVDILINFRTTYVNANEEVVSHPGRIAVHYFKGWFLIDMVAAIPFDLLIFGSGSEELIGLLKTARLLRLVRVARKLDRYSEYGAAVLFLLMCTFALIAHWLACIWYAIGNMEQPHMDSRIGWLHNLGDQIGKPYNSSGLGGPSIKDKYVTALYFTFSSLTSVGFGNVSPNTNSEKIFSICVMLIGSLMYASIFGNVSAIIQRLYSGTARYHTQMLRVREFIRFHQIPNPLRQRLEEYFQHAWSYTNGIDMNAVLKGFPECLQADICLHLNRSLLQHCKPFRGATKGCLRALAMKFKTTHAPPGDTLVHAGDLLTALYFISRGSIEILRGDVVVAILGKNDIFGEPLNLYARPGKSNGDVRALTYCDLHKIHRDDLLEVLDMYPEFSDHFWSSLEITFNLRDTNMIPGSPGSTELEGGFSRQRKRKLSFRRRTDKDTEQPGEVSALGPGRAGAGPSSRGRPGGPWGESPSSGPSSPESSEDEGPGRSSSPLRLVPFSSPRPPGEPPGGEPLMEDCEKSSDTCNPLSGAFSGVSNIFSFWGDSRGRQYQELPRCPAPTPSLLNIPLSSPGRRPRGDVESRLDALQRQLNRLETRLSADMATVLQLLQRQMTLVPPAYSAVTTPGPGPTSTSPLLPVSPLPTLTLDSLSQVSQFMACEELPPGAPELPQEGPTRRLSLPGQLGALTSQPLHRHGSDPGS
Chain of Topoisomerase IV (P0C1U9 whole entry): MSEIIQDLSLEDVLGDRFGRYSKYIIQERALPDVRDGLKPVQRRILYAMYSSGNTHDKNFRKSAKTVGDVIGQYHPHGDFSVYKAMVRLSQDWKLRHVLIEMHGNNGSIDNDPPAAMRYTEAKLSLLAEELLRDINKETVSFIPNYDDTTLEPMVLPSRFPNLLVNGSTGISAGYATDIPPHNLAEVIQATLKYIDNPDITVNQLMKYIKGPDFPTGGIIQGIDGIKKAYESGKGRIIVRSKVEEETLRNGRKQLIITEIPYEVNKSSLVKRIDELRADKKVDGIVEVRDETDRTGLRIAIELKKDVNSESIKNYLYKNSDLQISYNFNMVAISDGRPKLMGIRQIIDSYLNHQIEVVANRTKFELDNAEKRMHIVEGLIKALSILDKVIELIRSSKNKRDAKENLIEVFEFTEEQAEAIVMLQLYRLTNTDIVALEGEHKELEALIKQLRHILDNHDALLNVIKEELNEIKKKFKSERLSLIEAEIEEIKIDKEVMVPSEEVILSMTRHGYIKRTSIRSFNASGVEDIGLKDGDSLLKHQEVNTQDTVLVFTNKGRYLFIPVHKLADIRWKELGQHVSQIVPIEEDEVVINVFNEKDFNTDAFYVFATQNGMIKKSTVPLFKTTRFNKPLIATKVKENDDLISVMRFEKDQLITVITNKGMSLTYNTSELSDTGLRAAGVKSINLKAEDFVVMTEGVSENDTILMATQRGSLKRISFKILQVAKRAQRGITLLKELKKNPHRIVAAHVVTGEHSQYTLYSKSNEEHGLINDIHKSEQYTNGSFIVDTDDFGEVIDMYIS
Chain of Topoisomerase IV (P0C1S7 whole entry): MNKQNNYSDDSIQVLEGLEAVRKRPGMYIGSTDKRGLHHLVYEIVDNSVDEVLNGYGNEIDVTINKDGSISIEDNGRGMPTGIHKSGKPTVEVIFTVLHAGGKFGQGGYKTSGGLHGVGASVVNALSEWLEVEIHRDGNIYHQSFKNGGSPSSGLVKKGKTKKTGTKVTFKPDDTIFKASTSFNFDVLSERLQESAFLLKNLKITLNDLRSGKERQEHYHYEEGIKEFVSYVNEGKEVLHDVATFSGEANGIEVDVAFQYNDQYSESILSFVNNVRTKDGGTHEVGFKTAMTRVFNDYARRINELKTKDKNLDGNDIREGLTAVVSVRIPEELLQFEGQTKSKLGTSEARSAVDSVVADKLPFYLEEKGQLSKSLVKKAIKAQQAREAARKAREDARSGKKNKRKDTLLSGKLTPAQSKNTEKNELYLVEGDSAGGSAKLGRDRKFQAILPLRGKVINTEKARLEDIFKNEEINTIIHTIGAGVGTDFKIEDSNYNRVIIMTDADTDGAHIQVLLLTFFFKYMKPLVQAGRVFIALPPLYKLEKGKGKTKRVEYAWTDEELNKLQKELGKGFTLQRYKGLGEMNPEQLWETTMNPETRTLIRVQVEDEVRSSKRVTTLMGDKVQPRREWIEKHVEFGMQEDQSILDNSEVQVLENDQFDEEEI
Chain of DNA gyrase (Staphylococcus aureus, UniProt P0A0K8+P20831) (P0A0K8 whole entry): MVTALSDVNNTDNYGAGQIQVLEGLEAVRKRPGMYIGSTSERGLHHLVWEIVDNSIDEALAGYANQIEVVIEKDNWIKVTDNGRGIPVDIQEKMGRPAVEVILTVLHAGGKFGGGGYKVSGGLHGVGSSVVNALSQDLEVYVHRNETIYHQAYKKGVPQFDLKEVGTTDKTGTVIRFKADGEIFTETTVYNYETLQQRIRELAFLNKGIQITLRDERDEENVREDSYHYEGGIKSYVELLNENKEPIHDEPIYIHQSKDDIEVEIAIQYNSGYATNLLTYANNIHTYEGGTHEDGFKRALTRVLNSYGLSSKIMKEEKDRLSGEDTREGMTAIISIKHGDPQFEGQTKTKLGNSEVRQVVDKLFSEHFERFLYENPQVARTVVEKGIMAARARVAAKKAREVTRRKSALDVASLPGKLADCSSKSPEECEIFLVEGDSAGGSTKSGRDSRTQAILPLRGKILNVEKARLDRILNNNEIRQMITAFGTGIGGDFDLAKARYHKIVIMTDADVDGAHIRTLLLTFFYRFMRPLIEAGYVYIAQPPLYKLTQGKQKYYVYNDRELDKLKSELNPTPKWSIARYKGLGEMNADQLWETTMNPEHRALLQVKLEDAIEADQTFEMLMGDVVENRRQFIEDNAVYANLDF
Chain of DNA gyrase (Staphylococcus aureus, UniProt P0A0K8+P20831) (P20831 whole entry): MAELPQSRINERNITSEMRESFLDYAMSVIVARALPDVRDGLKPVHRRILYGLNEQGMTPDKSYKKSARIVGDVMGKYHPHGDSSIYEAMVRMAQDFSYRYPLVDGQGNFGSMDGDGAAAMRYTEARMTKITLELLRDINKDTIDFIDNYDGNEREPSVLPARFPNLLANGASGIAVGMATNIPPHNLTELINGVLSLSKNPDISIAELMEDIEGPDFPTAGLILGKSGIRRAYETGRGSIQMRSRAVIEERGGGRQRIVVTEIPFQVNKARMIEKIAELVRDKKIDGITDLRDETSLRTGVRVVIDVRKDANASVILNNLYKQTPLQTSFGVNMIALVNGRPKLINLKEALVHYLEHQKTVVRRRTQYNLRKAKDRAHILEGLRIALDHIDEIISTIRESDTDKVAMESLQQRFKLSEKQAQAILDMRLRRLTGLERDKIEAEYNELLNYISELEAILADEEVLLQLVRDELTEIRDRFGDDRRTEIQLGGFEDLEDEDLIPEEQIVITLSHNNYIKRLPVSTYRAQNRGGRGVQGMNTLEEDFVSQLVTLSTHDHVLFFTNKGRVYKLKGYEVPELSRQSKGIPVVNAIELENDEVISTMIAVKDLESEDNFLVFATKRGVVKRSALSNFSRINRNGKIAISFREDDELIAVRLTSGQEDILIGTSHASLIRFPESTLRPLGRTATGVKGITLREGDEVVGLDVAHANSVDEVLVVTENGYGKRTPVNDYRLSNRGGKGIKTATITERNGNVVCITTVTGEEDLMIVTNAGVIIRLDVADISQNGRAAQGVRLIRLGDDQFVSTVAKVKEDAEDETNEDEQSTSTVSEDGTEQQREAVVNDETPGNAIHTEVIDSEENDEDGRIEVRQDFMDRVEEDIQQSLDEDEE

Take `COc1ccc2ncc(F)c(CCCN3CCN(C(=O)CSc4ccccc4)C[C@@H]3C(=O)O)c2c1`: the MIC in the experiment with Staphylococcus aureus [1] (setting [6]) was > 100 µM and > 50 µg/mL. This compound also had a pEC50 in experiment [2] above 4.52.
Regarding `COc1ccc2ncc(F)c(C#CCN3CCN(CCSc4cccs4)C[C@@H]3C(=O)O)c2c1`, the MIC in the experiment with Staphylococcus aureus [1] (setting [6]) was 51.5 µM and 25 µg/mL; in the experiment on Staphylococcus aureus [3] (setting [7]) it was 12.5 µg/mL and 25.7 µM. Besides, in experiment [2], the pEC50 is above 4.52. Also, the figures for the pIC50 on DNA gyrase [4] and on Topoisomerase IV were 6.32 and 5.61, respectively.
On to `COc1ccc2ncc(F)c(CCCN3CCN(CCSc4cccs4)C[C@@H]3C(=O)NC(=O)CC(=O)O)c2c1`, for which the MIC with Staphylococcus aureus [1] (setting [6]) was 21.8 µM and 12.5 µg/mL; with Staphylococcus aureus [3] (setting [7]) it was 12.5 µg/mL and 21.8 µM. The same compound gave a negative-log EC50 (pEC50) in experiment [2] of 6.30.
Consider `COc1ccc2ncc(F)c(CCCN3CCN(CCCCc4ccccc4)C[C@@H]3C(=O)O)c2c1`, for which the MIC was 12.9 µM and 6.2 µg/mL in the experiment with Staphylococcus aureus [1] (setting [6]); 3.1 µg/mL and 6.5 µM in the experiment on Staphylococcus aureus [3] (setting [7]). In experiment [2], this compound had a pEC50 of 4.68. The negative-log IC50 (pIC50) was 6.43 against DNA gyrase [4] and 5.42 on Topoisomerase IV.
Turning to `COc1ccc2ncc(F)c(C(O)CCN3CCN(CCSc4cccs4)C[C@@H]3C(=O)O)c2c1` (mixture of isomers; 20), the MIC was 12.5 µg/mL in the experiment on Staphylococcus aureus [1]; 6.2 ug ml-1 and 12.3 uM in the experiment on Staphylococcus aureus [3].
For `COc1ccc2ncc(F)c(CCCN3CCN(CCSc4cccs4)C[C@H]3C(=O)O)c2c1`, the MIC in the experiment on Staphylococcus aureus [1] (setting [6]) was 6.3 µM and 3.1 µg/mL; in the experiment on Staphylococcus aureus [3] (setting [7]), 1.6 µg/mL and 3.3 µM. The pEC50 in experiment [2] was 4.59.
Turning to `COc1ccc2ncc(F)c(CCCN3CCN(C/C=C/c4cc(F)ccc4F)C[C@@H]3C(=O)O)c2c1`, the MIC with Staphylococcus aureus [1] (setting [6]) is 0.4 µM and 0.2 µg/mL; in the experiment with Staphylococcus aureus [3] (setting [7]), 0.1 µg/mL and 0.2 µM. Besides, the negative-log EC50 (pEC50) in experiment [2] was 4.60. Besides, the results for the pIC50 at DNA gyrase [4], against Topoisomerase IV and at DNA gyrase [5] were 6.55, 5.62 and 5.19, respectively.
Turning to `COC(=O)[C@H]1CN(CCSc2cccs2)CCN1CCCc1c(F)cnc2ccc(OC)cc12`, the MIC is > 99.3 µM and > 50 µg/mL with Staphylococcus aureus [1] (setting [6]); > 50 µg/mL and > 99.3 µM with Staphylococcus aureus [3] (setting [7]). In addition, the pEC50 in experiment [2] is 5.70. For the same compound, the negative logarithm of the IC50 (pIC50) is 3.52 at DNA gyrase [4] and 4.73 against DNA gyrase [5].
On to `COc1ccc2ncc(F)c(CCCN3CCN(CCSc4cccs4)C[C@@H]3C(=O)O)c2c1`, for which the MIC was 0.8 µM and 0.4 µg/mL in the experiment on Staphylococcus aureus [1] (setting [6]); 0.2 µg/mL and 0.4 µM with Staphylococcus aureus [3] (setting [7]). In addition, the pEC50 in experiment [2] was 4.77. Also, the pIC50 is 6.43 against DNA gyrase [4], 5.12 against Topoisomerase IV and 5.27 against DNA gyrase [5].
For the compound `COc1ccc2ncc(F)c(CCCN3CCN(CCSc4cccs4)[C@@H](C(=O)O)C3)c2c1`, the MIC in the experiment on Staphylococcus aureus [1] (setting [6]) is 6.3 µM and 3.1 µg/mL; in the experiment on Staphylococcus aureus [3] (setting [7]) it was 1.6 µg/mL and 3.3 µM. The compound also gave a pEC50 in experiment [2] above 4.52.
As for `COc1ccc2ncc(F)c(CCCN3CCN(CCSc4cccs4)C[C@@H]3C(N)=O)c2c1`, the MIC with Staphylococcus aureus [1] (setting [6]) was 1.6 µM and 0.8 µg/mL. Besides, the pEC50 in experiment [2] was 5.70.
`COc1ccc2ncc(F)c(CCCN3CCN(C(=O)CSc4cccs4)C[C@@H]3C(=O)O)c2c1`: the MIC was > 99.3 µM and > 50 µg/mL in the experiment on Staphylococcus aureus [1] (setting [6]); > 50 µg/mL and > 99.3 µM with Staphylococcus aureus [3] (setting [7]). The compound also showed a pEC50 in experiment [2] of 5.15.
As for `COc1ccc2ncc(F)c(CCCN3CCN(CCc4ccccc4)C[C@@H]3C(=O)O)c2c1`, the MIC was 14 µM and 6.3 µg/mL in the experiment on Staphylococcus aureus [1] (setting [6]); 3.1 µg/mL and 6.9 µM with Staphylococcus aureus [3] (setting [7]). Moreover, the pEC50 in experiment [2] is 4.06. In addition, the results for the pIC50 on DNA gyrase [4] and against Topoisomerase IV were 6.27 and 4.90, respectively.
As to `COc1ccc2ncc(F)c([C@@H](O)CC[C@@H]3CCN(CCSc4cccs4)C[C@@H]3C(=O)O)c2c1`, the MIC is 0.8 µM and 0.4 µg/mL in the experiment on Staphylococcus aureus [1] (setting [6]); 0.2 µg/mL and 0.4 µM with Staphylococcus aureus [3] (setting [7]). The same compound showed a pEC50 in experiment [2] of 4.62. Further, the pIC50 on DNA gyrase [4] is 6.47; at Topoisomerase IV it was 5.06; on DNA gyrase [5] it was 5.41.
Regarding `COc1ccc2ncc(F)c(/C=C/CN3CCN(CCSc4cccs4)C[C@@H]3C(=O)O)c2c1`, the MIC in the experiment with Staphylococcus aureus [1] (setting [6]) is 3.1 µM and 1.5 µg/mL; in the experiment on Staphylococcus aureus [3] (setting [7]), 0.8 µg/mL and 1.6 µM. In addition, the pEC50 in experiment [2] was above 4.52. Also, the values for the pIC50 against DNA gyrase [4] and against Topoisomerase IV were 6.17 and 5.74, respectively.
Consider `COc1ccc2ncc(F)c(CCCN3CCN(C/C=C/c4ccccc4)C[C@@H]3C(=O)O)c2c1`, for which the MIC in the experiment on Staphylococcus aureus [1] (setting [6]) is 1.7 µM and 0.8 µg/mL; in the experiment on Staphylococcus aureus [3] (setting [7]), 0.2 µg/mL and 0.4 µM. In experiment [2], the pEC50 is 4.42. In addition, the pIC50 against DNA gyrase [4] is 6.72; against Topoisomerase IV, 5.47.
Take `COc1ccc2ncc(F)c(CCCN3CCN(Cc4ccccc4)C[C@@H]3C(=O)O)c2c1`: the MIC in the experiment on Staphylococcus aureus [1] (setting [6]) is > 114 µM and > 50 µg/mL. Moreover, the pEC50 in experiment [2] is 4.60.
With `COc1ccc2ncc(F)c(CCCN3CCN(C(=O)CCc4ccccc4)C[C@@H]3C(=O)O)c2c1`, the MIC was > 104 µM and > 50 µg/mL with Staphylococcus aureus [1] (setting [6]); > 50 µg/mL and > 104 µM with Staphylococcus aureus [3] (setting [7]).
With `COc1ccc2ncc(F)c(C(O)CCN3CCN(CCSc4cccs4)C[C@@H]3C(=O)O)c2c1` (mixture of isomers; 19), the MIC in the experiment with Staphylococcus aureus [1] (setting [6]) is 24.7 µM and 12.5 µg/mL; in the experiment on Staphylococcus aureus [3] it was 0.8 ug ml-1 and 1.6 uM. This compound gave a pEC50 in experiment [2] above 4.52.
As to `COc1ccc2ncc(F)c(CCCN3CCN(CCCc4ccccc4)C[C@@H]3C(=O)O)c2c1`, the MIC is 1.7 µM and 0.8 µg/mL with Staphylococcus aureus [1] (setting [6]); 0.4 µg/mL and 0.9 µM in the experiment with Staphylococcus aureus [3] (setting [7]). The compound also gave a pEC50 in experiment [2] of 4.77. Moreover, the figures for the negative-log IC50 (pIC50) on DNA gyrase [4] and at Topoisomerase IV were 6.34 and 4.99, respectively.
Regarding `COC(=O)[C@@H]1CN(CCSc2cccs2)CCN1CCCc1c(F)cnc2ccc(OC)cc12`, the MIC was > 99.3 µM and > 50 µg/mL in the experiment with Staphylococcus aureus [1] (setting [6]); > 50 µg/mL and > 99.3 µM in the experiment on Staphylococcus aureus [3] (setting [7]). Further, in experiment [2], the pEC50 was 5.40.
As to `COc1ccc2ncc(F)c(/C=C\CN3CCN(CCSc4cccs4)C[C@@H]3C(=O)O)c2c1`, the MIC in the experiment on Staphylococcus aureus [1] (setting [6]) is 25.6 µM and 12.5 µg/mL; with Staphylococcus aureus [3] (setting [7]), 3.1 µg/mL and 6.4 µM. The compound also gave a pEC50 in experiment [2] above 4.52. For the same compound, the values for the pIC50 at DNA gyrase [4] and against Topoisomerase IV were 6.55 and 5.00, respectively.
